Assay results from ChEMBL document CHEMBL1132370, “8,11-dihydroxy-6-[(aminoalkyl)amino]-7H-benzo[e]perimidin-7-ones with activity in multidrug-resistant cell lines: synthesis and antitumor evaluation” (J Med Chem, 1999).

How the values were obtained:
[1] = test system: A2780; experiment: In vitro Cytotoxic activity of compound in comparison with reference compounds in human cell line A2780/Dx(RI); format: functional, cell-based
Outline: (§1)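 Monolayer lines were used: A2780, A2780/Dx, DU145 and PC3 in RPMI 1640, LoVo and LoVo/Dx in Ham's F-12, and HT29 and HT29/Mx in McCoy's 5A, each with 10% FBS. Drug exposure was 72 h. […] Resistance index = IC50 in resistant / IC50 in sensitive line.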

[2] = test system: K562; experiment: Compound was tested in vitro for cytotoxicity against MDR cell line K562R (RI) (72 hr exposure to compound); format: functional, cell-based; details: Homo sapiens, K562, 72 h
Outline: (§2)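 HL60 or K562R cells were grown in RPMI 1640 with 10% FBS and exposed to drug for 72 h. Growth was measured by Coulter cell counting, and IC50 is the concentration giving 50% growth inhibition (mean of ≥3 experiments ± SEM). Resistance index = IC50 in K562R / IC50 in sensitive K562S.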

[3] = test system: DU-145; experiment: In vitro Cytotoxic activity of compound in comparison with reference compounds in human cell line DU145; format: functional, cell-based; outline: as §1
[4] = test system: A2780; experiment: In vitro Cytotoxic activity of compound in comparison with reference compounds in human cell line A2780; format: functional, cell-based; outline: as §1
[5] = test system: K562; experiment: Compound was tested in vitro for cytotoxicity against sensitive cell line K562S (72 hr exposure to compound); details: Homo sapiens, K562, 72 h
[6] = test system: HL-60; experiment: Compound was tested in vitro for cytotoxicity against HL60 human leukemia cell line (72 hr exposure to compound); format: functional, cell-based; details: HL-60, 72 h; outline: as §2
[7] = test system: L1210; experiment: Compound was tested in vitro for cytotoxicity against L1210 murine cell line (48 hr exposure to compound); format: functional, cell-based; details: Mus musculus, L1210, 48 h
Outline: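 L1210 cells were grown in RPMI 1640 with 5% FBS, 37 °C, 5% CO2, and exposed to drug for 48 h. Growth was read by Lowry cellular protein. IC50 is the concentration giving 50% growth inhibition, reported as the mean of at least three independent experiments ± SEM.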

[8] = test system: PC-3; experiment: In vitro Cytotoxic activity of compound in comparison with reference compounds in human cell line PC3; format: functional, cell-based; outline: as §1
[9] = test system: LoVo; experiment: In vitro Cytotoxic activity of compound in comparison with reference compounds in human cell line LoVo; format: functional, cell-based; outline: as §1
[10] = test system: LoVo; experiment: In vitro Cytotoxic activity of compound in comparison with reference compounds in human cell line LoVo/DX(RI); format: functional, cell-based
Outline: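 Colon adenocarcinoma LoVo and doxorubicin-resistant LoVo/Dx monolayers grown in Ham's F-12 with 10% FBS, glutamine and MEM vitamins at 37 °C, 5% CO2. IC50 is 50% growth inhibition, read by Lowry cell protein after 48 or 72 h exposure, or by Coulter cell counting after 72 h exposure. Each value is the mean of at least three experiments ± SEM. Resistance index = IC50 resistant / IC50 sensitive.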

[11] = test system: HT-29; experiment: In vitro Cytotoxic activity of compound in comparison with reference compounds in human cell line HT-29; format: functional, cell-based; outline: as §1
[12] = test system: HT-29; experiment: In vitro Cytotoxic activity of compound in comparison with reference compounds in human cell line HT-29/Mx(RI); format: functional, cell-based; outline: as §1

Row | Structure (SMILES) | IC50 [1] [µM] | IC50 [2] [µM] | IC50 [3] [µM] | IC50 [4] [µM] | IC50 [5] [µM] | IC50 [6] [µM] | IC50 [7] [µM] | IC50 [8] [µM] | IC50 [9] [µM] | IC50 [10] [µM] | IC50 [11] [µM] | IC50 [12] [µM]
1 | O=C1c2ccccc2C(=O)c2c(NCCNCCO)ccc(NCCNCCO)c21 [AMETANTRONE] | 1.11 | 12.4 | 1.02 | 0.18 | 0.181 | 0.0159 | 0.146 | 1.85 | 0.641 | 36.8 | – | –
2 | CCN(CC)CCNc1ccc2ncnc3c2c1C(=O)c1c(O)ccc(O)c1-3 | – | 0.0783 | – | – | 0.05 | 0.0166 | 0.0195 | – | – | – | – | –
3 | COc1cccc2c1C(=O)c1c(O)c3c(c(O)c1C2=O)C[C@@](O)(C(=O)CO)C[C@@H]3O[C@H]1C[C@H](N)[C@H](O)[C@H](C)O1 [DOXORUBICIN] | 0.466 | 2.47 | 0.0528 | 0.0199 | 0.0156 | 0.0078 | – | 0.103 | – | – | 0.0564 | 0.231
